Measured values taken from paper PMC10731006 (Heliyon, 2023).
In brackets after ≈: the same amount, converted by molar mass. Entries after “also recorded” stand apart in the source; their conditions may differ.

Experiments:
[1] = tested on: Staphylococcus aureus (ATCC 10145); test: Micro-broth dilution assay; assay type: cell-based; details: ATCC10145, read-out: MIC SA
[2] = tested on: Escherichia coli (ATCC 25922); test: Agar diffusion test, E. coli; assay type: cell-based; details: ATCC25922, read-out: Zone of inhibition EC
[3] = tested on: Pseudomonas aeruginosa (ATCC 13048); test: Micro-broth dilution assay; assay type: cell-based; details: ATCC13048, read-out: MIC PA
[4] = tested on: breast cancer (MCF7) cells; test: MTT cytotoxicity assay, MCF7; assay type: cell-based, human; details: for IC50: Homo sapiens, MCF7, 96 h, read-out: IC50 MCF-7; for SI MCF-7 (selectivity index): IC50 in HDF / IC50 in MCF-7, 96 h
Method in brief: (§1)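 Cells were grown in RPMI 1640 with 10% FCS, 2 mM L-glutamine and 1% penicillin-streptomycin at 37 °C under 5% CO2. They were seeded at 1 × 10^4 cells/ml, left overnight to adhere, and exposed 96 h to test compound diluted in medium (six final levels, 1–600), with DMSO-matched and cisplatin controls. MTT at 5 mg/ml was added for 4 h, formazan dissolved in DMSO, and A540 read, in triplicate. IC50 was fitted from the data. SI = IC50 in HDF / IC50 in this line.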

[5] = tested on: cancer cell lines (U87, MCF-7 and A549) compared to normal cells (HDF); test: MTT cytotoxicity, cancer cell lines compared to normal cells; assay type: cell-based, human; details: 96 h treatment
Method in brief: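 A549 and MCF7 grown in RPMI 1640, HDF and U87 in DMEM, each with 10% FCS, 2 mM L-glutamine, 1% pen-strep, 37 °C, 5% CO2. Cells at 1 × 10^4 cells/ml were adhered overnight, then exposed 96 h to test compound (final 1–600 […] in medium). Controls were blank, untreated, DMSO-matched and cisplatin (1–100 μM/mL). MTT 5 mg/ml for 4 h; DMSO-solubilised formazan read at 540 nm, triplicate. IC50 from curve fitting; selectivity index = HDF IC50 / cancer-line IC50.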

[6] = tested on: glioblastoma (U-87 MG) cells; test: MTT cytotoxicity assay, U-87 MG; assay type: cell-based, human; details: for IC50: Homo sapiens, U-87 MG, 96 h, read-out: IC50 U87; for SI U87 (selectivity index): IC50 in HDF / IC50 in U87, 96 h
Method in brief: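 U-87 MG cells were cultured in DMEM with 10% FCS, 2 mM L-glutamine and 1% penicillin-streptomycin at 37 °C, 5% CO2. Seeding was 1 × 10^4 cells/ml; after overnight adherence, test compound diluted in medium (six final levels, 1–600) was applied for 96 h alongside DMSO-matched and cisplatin controls. Read-out: MTT 5 mg/ml for 4 h, DMSO solubilisation, A540, in triplicate, IC50 fitted. SI = IC50 in HDF / IC50 in U87.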

[7] = tested on: Pseudomonas aeruginosa (ATCC 13048); test: Agar diffusion test, P. aeruginosa; assay type: cell-based; details: ATCC13048, read-out: Zone of inhibition PA
B. subtilis (ATCC 6633) [8] = test: Micro-broth dilution assay; assay type: cell-based; details: Bacillus subtilis, ATCC6633, read-out: MIC BS
[9] = DPPH radical scavenging assay
[10] = tested on: non-small cell lung cancer (A549) cells; test: MTT cytotoxicity assay, A549; assay type: cell-based, human; details: for IC50: Homo sapiens, A549, 96 h, read-out: IC50 A549; for SI A549 (selectivity index): IC50 in HDF / IC50 in A549, 96 h
Method in brief: as §1

[11] = tested on: Escherichia coli (ATCC 25922); test: Micro-broth dilution assay; assay type: cell-based; details: ATCC25922, read-out: MIC EC
[12] = ABTS radical scavenging assay
[13] = tested on: human dermal fibroblast (HDF, human dermal cell line); test: MTT cytotoxicity assay, normal cells; assay type: cell-based; details: Homo sapiens, Fibroblast, 96 h, read-out: IC50 HDF
Method in brief: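 Human dermal fibroblasts were maintained in DMEM with 10% FCS, 2 mM L-glutamine and 1% penicillin-streptomycin (37 °C, 5% CO2). They were seeded at 1 × 10^4 cells/ml, allowed to adhere overnight, then treated 96 h with serially diluted test compound (six final levels, 1–600) beside DMSO-matched vehicle and cisplatin controls. Then MTT 5 mg/ml was added for 4 h, formazan taken up in DMSO, and absorbance read at 540 nm, in triplicate. IC50 was fitted.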

[14] = tested on: Gram-positive and Gram-negative bacterial test strains; test: Antibacterial activity, whole panel of test strains; assay type: cell-based
Method in brief: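 Disc diffusion followed CLSI (2012). Test compound at 10, 50 and 100 μg/disc was loaded on 6-mm blank filter discs laid on Mueller Hinton agar seeded at 10^6 cells/ml. Strains were S. aureus ATCC 10145, B. cereus ATCC 11778, B. subtilis ATCC 6633, P. aeruginosa ATCC 13048 and E. coli ATCC 25922. Inhibition zones were recorded.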

[15] = tested on: Bacillus cereus (ATCC 11778); test: Micro-broth dilution assay; assay type: cell-based; details: ATCC11778, read-out: MIC BC
[16] = tested on: Bacillus cereus (ATCC 11778); test: Agar diffusion test, B. cereus; assay type: cell-based; details: ATCC11778, read-out: Zone of inhibition BC
B. subtilis (ATCC 6633) [17] = test: Agar diffusion test, B. subtilis; assay type: cell-based; details: Bacillus subtilis, ATCC6633, read-out: Zone of inhibition BS

Structure (SMILES) | MIC [1] | MIC [3] | IC50 [4] | SI MCF-7 (selectivity index) [4] | cytotoxic / anti-proliferative activity in words [5] | IC50 [6] | SI U87 (selectivity index) [6] | MIC (B. subtilis (ATCC 6633) [8]) | IC50 ± SD, DPPH [9] | % inhibition ±SD, DPPH ([9]; 10 μg/ml) | % inhibition ±SD, DPPH ([9]; 25 μg/ml) | % inhibition ±SD, DPPH ([9]; 50 μg/ml) | % inhibition ±SD, DPPH ([9]; 100 μg/ml) | IC50 [10] | SI A549 (selectivity index) [10] | MIC [11] | IC50 ± SD, ABTS [12] | % inhibition ±SD, ABTS ([12]; 5 μg/ml) | % inhibition ±SD, ABTS ([12]; 10 μg/ml) | % inhibition ±SD, ABTS ([12]; 25 μg/ml) | also measured
COC(=O)c1cn(C2CC2)c2cc(N3CCN(C(=O)c4c(C)nnn4Cc4cccc(F)c4)CC3)c(F)cc2c1=O [Compound 6b, methyl 7-(4-(1-(3-fluorobenzyl)-4-methyl-1H-1,2,3-triazole-5-carbonyl)piperazin-1-yl)-1-cyclopropyl-6-fluoro-4-oxo-1,4-dihydroquinoline-3-carboxylate] | > 500 µg/mL | 500 µg/mL (≈ 889 µM) | 10.6 ± 2.3 µM | 16.1 | remarkable anti-proliferative activity against all three cell-lines; also recorded: significant cytotoxic activity against all cancer cell lines | 1.2 ± 0.8 µM | 142.3 | > 500 µg/mL | 32.4 ± 1.1 µg/mL (≈ 57.6 µM) | 18.9 ± 0.3% | 40.6 ± 0.9% | 58.5 ± 0.6% | 84.1 ± 0.2% | 29.4 ± 6.2 µM | 5.8 | 500 µg/mL (≈ 889 µM) | 35.3 ± 1.6 µg/mL (≈ 62.7 µM) | 11.8 ± 0.5% | 28.3 ± 0.4% | 43.4 ± 0.3% | zone of inhibition at 100 µg/disc [2]: 10.6 ± 1.2 mm; zone of inhibition at 300 µg/disc [2]: 13.3 ± 1.5 mm; zone of inhibition at 500 µg/disc [2]: 14.7 ± 0.6 mm; zone of inhibition at 100 µg/disc [7]: 12.3 ± 0.7 mm; zone of inhibition at 300 µg/disc [7]: 13.6 ± 0.6 mm; zone of inhibition at 500 µg/disc [7]: 15.3 ± 0.3 mm; % inhibition ±SD, ABTS ([12]; 50 μg/ml): 53.9 ± 0.8%; % inhibition ±SD, ABTS ([12]; 100 μg/ml): 72.9 ± 0.5%; IC50 [13]: 171 ± 8.1 µM; antibacterial activity in words [14]: activity against Gram-negative ones without inhibiting the Gram-positive test strains; MIC [15]: > 500 µg/mL
COC(=O)c1cn(C2CC2)c2cc(N3CCN(C(=O)c4c(C)nnn4Cc4ccc(F)cc4)CC3)c(F)cc2c1=O [Compound 6a, methyl 7-(4-(1-(4-fluorobenzyl)-4-methyl-1H-1,2,3-triazole-5-carbonyl)piperazin-1-yl)-1-cyclopropyl-6-fluoro-4-oxo-1,4-dihydroquinoline-3-carboxylate] | > 500 µg/mL | > 500 µg/mL | 112 ± 10.1 µM | 4.5 | remarkable anti-proliferative activity against all three cell-lines; also recorded: significant cytotoxic activity against all cancer cell lines | 34.6 ± 7.8 µM | 14.6 | 500 µg/mL (≈ 889 µM) | 32.6 ± 2.9 µg/mL (≈ 57.9 µM) | 40.2 ± 0.4% | 47.2 ± 1.0% | 53.2 ± 0.9% | 63.3 ± 0.8% | 139 ± 9.3 µM | 3.6 | > 500 µg/mL | 17.8 ± 1.1 µg/mL (≈ 31.6 µM) | 22.7 ± 0.2% | 48.7 ± 0.5% | 53.5 ± 0.3% | zone of inhibition at 100 µg/disc [16]: 12.7 ± 0.6 mm; zone of inhibition at 300 µg/disc [16]: 14.6 ± 0.3 mm; zone of inhibition at 500 µg/disc [16]: 15.3 ± 0.3 mm; % inhibition ±SD, DPPH ([9]; 5 μg/ml): 27.04 ± 0.2%; zone of inhibition at 100 µg/disc (B. subtilis (ATCC 6633) [17]): 11.3 ± 1.2 mm; zone of inhibition at 300 µg/disc (B. subtilis (ATCC 6633) [17]): 13.1 ± 0.6 mm; zone of inhibition at 500 µg/disc (B. subtilis (ATCC 6633) [17]): 14.6 ± 0.7 mm; % inhibition ±SD, ABTS ([12]; 50 μg/ml): 71.1 ± 1.0%; % inhibition ±SD, ABTS ([12]; 100 μg/ml): 75.5 ± 0.5%; IC50 [13]: 504 ± 19.9 µM; antibacterial activity in words [14]: bioactivity against Gram-positive bacterial test strains; MIC [15]: 500 µg/mL (≈ 889 µM)
COC(=O)c1cn(C2CC2)c2cc(N3CCN(C(=O)c4c(C)nnn4-c4ccc(F)cc4)CC3)c(F)cc2c1=O [Compound 6f, methyl 7-(4-(1-(4-fluorophenyl)-4-methyl-1H-1,2,3-triazole-5-carbonyl)piperazin-1-yl)-1-cyclopropyl-6-fluoro-4-oxo-1,4-dihydroquinoline-3-carboxylate] | > 500 µg/mL | > 500 µg/mL | 10.6 ± 3 µM | 13.3 | significant cytotoxic activity against only U-87 and MCF-7 cancer cell lines | 7.9 ± 2.3 µM | 18 | > 500 µg/mL | 56.2 ± 2.1 µg/mL (≈ 102 µM) | 20.7 ± 0.8% | 39.5 ± 0.5% | 48.9 ± 0.4% | 66.9 ± 0.3% | 104 ± 4.5 µM | 1.4 | > 500 µg/mL | 39.2 ± 2.1 µg/mL (≈ 71.5 µM) | 13.3 ± 0.6% | 29.7 ± 0.7% | 46.1 ± 0.1% | % inhibition ±SD, DPPH ([9]; 5 μg/ml): 10.6 ± 0.9%; % inhibition ±SD, ABTS ([12]; 50 μg/ml): 54.1 ± 0.7%; % inhibition ±SD, ABTS ([12]; 100 μg/ml): 64.2 ± 0.4%; IC50 [13]: 142 ± 4.1 µM; antibacterial activity in words [14]: deprived of any antibacterial activity; MIC [15]: > 500 µg/mL
